The values that follow come from ChEMBL document CHEMBL4028865, “Targeted Polypharmacology: Discovery of a Highly Potent Non-Hydroxamate Dual Matrix Metalloproteinase (MMP)-10/-13 Inhibitor” (J Med Chem, 2017).

In assay [1] the target is T1, Stromelysin-2 (Homo sapiens, UniProt P09238). The experiment in a line: Inhibition of MMP10 (unknown origin) assessed as residual activity at 10 uM using (5-FAM/QX) FRET peptide as substrate by fluorescence assay relative to control. The method in brief: (§1)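 Residual enzyme activity read at a single 10 μM inhibitor concentration, in duplicate. Fluorescence assay on cleavage of the QXL520/5-FAM FRET peptide. Buffer was 50 mM HEPES pH 7.5 with 10 mM CaCl₂, 0.01% Brij-35 and 0.1 mg/ml BSA. GM6001 served as control inhibitor. Same assay system as the IC50 determinations.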
Target sequence in this assay (P09238 99-476 limits assumed): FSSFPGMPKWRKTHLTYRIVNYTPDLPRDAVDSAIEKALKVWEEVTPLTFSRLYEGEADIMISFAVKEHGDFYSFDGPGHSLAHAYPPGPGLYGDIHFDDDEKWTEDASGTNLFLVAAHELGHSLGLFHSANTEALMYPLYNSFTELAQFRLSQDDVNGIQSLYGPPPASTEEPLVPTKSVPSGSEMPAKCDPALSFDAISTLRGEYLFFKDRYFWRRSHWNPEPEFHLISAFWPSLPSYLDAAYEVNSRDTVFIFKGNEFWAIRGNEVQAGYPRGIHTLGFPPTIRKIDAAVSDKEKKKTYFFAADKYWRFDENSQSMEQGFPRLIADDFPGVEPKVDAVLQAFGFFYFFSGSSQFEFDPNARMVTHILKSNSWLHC

For assay [2], the target named is T2, Collagenase 3 (Homo sapiens, UniProt P45452). Nature of the assay: Inhibition of C-terminal tagged human recombinant MMP13 catalytic domain expressed in Escherichia coli using (5-FAM/QX) FRET peptide as substrate by fluorescence assay. The conditions noted are these: for pIC50: read-out: IC50; for IC50: read-out: pIC50 (converted). The procedure, abridged:
(§2)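 IC50 from 10 concentrations in 3-fold dilution, starting at 10 μM or 100 μM, with two to six replicates. Run only for compounds leaving under 20% residual activity at 10 μM. Fluorescence read-out of QXL520/5-FAM FRET peptide cleavage in 50 mM HEPES pH 7.5, 10 mM CaCl₂, 0.01% Brij-35 and 0.1 mg/ml BSA. Four-parameter least-squares fit; GM6001 as control.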

The target of assay [3] is T2, Collagenase 3. The experiment in a line: Inhibition of C-terminal tagged human recombinant MMP13 catalytic domain expressed in Escherichia coli assessed as residual activity at 10 uM using (5-FAM/QX) FRET peptide as substrate by fluorescence assay relative to control. The procedure, abridged:
as §1

In assay [4] the target is T1, Stromelysin-2. The experiment in a line: Inhibition of MMP10 (unknown origin) assessed using (5-FAM/QX) FRET peptide as substrate by fluorescence assay. The conditions noted are these: for pIC50: read-out: IC50; for IC50: read-out: pIC50 (converted). The method in brief:
as §2
Target sequence in this assay (P09238 whole entry): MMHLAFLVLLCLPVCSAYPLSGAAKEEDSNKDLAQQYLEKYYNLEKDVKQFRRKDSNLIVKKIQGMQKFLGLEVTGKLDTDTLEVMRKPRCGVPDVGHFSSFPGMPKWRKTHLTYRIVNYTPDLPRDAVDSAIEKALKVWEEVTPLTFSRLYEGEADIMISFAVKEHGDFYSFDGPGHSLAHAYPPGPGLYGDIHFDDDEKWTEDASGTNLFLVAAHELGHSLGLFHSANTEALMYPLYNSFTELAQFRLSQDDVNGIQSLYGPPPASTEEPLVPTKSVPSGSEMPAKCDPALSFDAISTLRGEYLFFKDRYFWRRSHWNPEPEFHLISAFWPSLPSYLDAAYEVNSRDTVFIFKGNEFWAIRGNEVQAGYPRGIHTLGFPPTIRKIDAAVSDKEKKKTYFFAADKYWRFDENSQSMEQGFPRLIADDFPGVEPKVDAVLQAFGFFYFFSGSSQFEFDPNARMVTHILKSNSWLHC

pIC50: −log10 of the molar value.

By pIC50 is commonly meant the IC50 on a negative log10 scale, so that one unit is a factor of ten. Consider `COc1cc(CNC(=O)C#Cc2cn(Cc3ccc(S(=O)(=O)NC4CC4)cc3)c(=O)[nH]c2=O)ccc1F`, for which the values for the Activity at Stromelysin-2 [1] and on Collagenase 3 [3] were 19.6% and 2.2%, respectively. Besides, the pIC50 on Collagenase 3 [2] is 7.85; at Stromelysin-2 [4], 6.96. Also, the IC50 at Collagenase 3 [2] is 10.2 to 11.7 nM; on Stromelysin-2 [4] it was 67.6 to 112 nM.
On to `COc1cc(CNC(=O)C#Cc2cn(Cc3ccc(C(=O)NCCO)cc3)c(=O)[nH]c2=O)ccc1F`, for which the Activity on Stromelysin-2 [1] came out at 14.2%; at Collagenase 3 [3], 2.6%. Moreover, the pIC50 at Collagenase 3 [2] is 7.24; at Stromelysin-2 [4] it was 6.46. Moreover, the IC50 at Collagenase 3 [2] was 44.7 to 72.4 nM; on Stromelysin-2 [4] it was 275 to 398 nM.
As to `COc1cc(CNC(=O)C#Cc2cn(Cc3ccc(C(=O)N[C@@H](CO)C(=O)O)cc3)c(=O)[nH]c2=O)ccc1F`, the Activity came out at 10.4% at Stromelysin-2 [1] and 0.8% at Collagenase 3 [3]. Also, the pIC50 was 7.85 on Collagenase 3 [2] and 6.15 on Stromelysin-2 [4]. Also, the results for the IC50 on Collagenase 3 [2] and on Stromelysin-2 [4] were 7.76 to 15.1 nM and 501 to 832 nM, respectively.
Consider `COc1cc(CNC(=O)C#Cc2cn(Cc3ccc(C(=O)N[C@H](CO)C(=O)O)cc3)c(=O)[nH]c2=O)ccc1F`, for which the results for the Activity at Stromelysin-2 [1] and on Collagenase 3 [3] were 77% and 5.6%, respectively.
As for `COc1cc(CNC(=O)C#Cc2cn(Cc3ccc(C(N)=O)cc3)c(=O)[nH]c2=O)ccc1F`, the Activity is 13.9% at Stromelysin-2 [1] and 4.4% at Collagenase 3 [3]. Further, the pIC50 is 6.95 at Collagenase 3 [2] and 5.92 on Stromelysin-2 [4]. Further, the IC50 was 77.6 to 162 nM at Collagenase 3 [2] and 4790 to 18200 nM on Stromelysin-2 [4].
In the case of `COc1cccc(CNC(=O)c2nc3scc(COCc4ccc(C(=O)O)cc4)c3c(=O)[nH]2)c1` [T-26c], on Collagenase 3 [2], the pIC50 was 9.72 and the IC50 was 0.138 to 0.275 nM. Further, at Stromelysin-2 [4], the pIC50 was 6.45 and the IC50 is 309 to 407 nM.
For the compound `COc1cc(CNC(=O)C#Cc2cn(Cc3ccc(C(=O)N(C)C)cc3)c(=O)[nH]c2=O)ccc1F`, the results for the Activity on Stromelysin-2 [1] and at Collagenase 3 [3] were 7.1% and 1.4%, respectively. Further, the pIC50 at Collagenase 3 [2] is 7.05; at Stromelysin-2 [4] it was 6.61. In addition, the IC50 at Collagenase 3 [2] is 70.8 to 110 nM; on Stromelysin-2 [4], 186 to 589 nM.
For the compound `CNS(=O)(=O)c1ccc(Cn2cc(C#CC(=O)NCc3ccc(F)c(OC)c3)c(=O)[nH]c2=O)cc1`, the Activity came out at 12.8% at Stromelysin-2 [1] and 1.8% at Collagenase 3 [3]. In addition, the pIC50 was 7.46 on Collagenase 3 [2] and 6.27 at Stromelysin-2 [4]. The IC50 on Collagenase 3 [2] is 25.7 to 40.7 nM; on Stromelysin-2 [4] it was 407 to 676 nM.
With `COC(=O)c1ccc(Cn2cc(C#CC(=O)NCc3ccc(F)c(OC)c3)c(=O)[nH]c2=O)cc1`, the Activity at Stromelysin-2 [1] came out at 18%; on Collagenase 3 [3], 4.6%. Also, the pIC50 on Collagenase 3 [2] is 6.89; on Stromelysin-2 [4], 6.30. The values for the IC50 at Collagenase 3 [2] and on Stromelysin-2 [4] were 100 to 158 nM and 457 to 562 nM, respectively.
In the case of `COc1cc(CNC(=O)C#Cc2cn(Cc3ccc(C(=O)NC(C)C)cc3)c(=O)[nH]c2=O)ccc1F`, the Activity was determined as 56.6% on Stromelysin-2 [1] and 14.2% at Collagenase 3 [3].
The matching figures for `COc1cc(CNC(=O)C#Cc2cn(Cc3ccc(C(=O)N[C@@H](C)C(=O)O)cc3)c(=O)[nH]c2=O)ccc1F`: 28.5% and 0.8%.
The corresponding values for `COC(=O)[C@H](CO)NC(=O)c1ccc(Cn2cc(C#CC(=O)NCc3ccc(F)c(OC)c3)c(=O)[nH]c2=O)cc1` are 21.9% and 3.9%.
The matching figures for `COc1cc(CNC(=O)C#Cc2cn(Cc3ccc(C(=O)NC(C)(C)C)cc3)c(=O)[nH]c2=O)ccc1F`: 55.7% and 13.3%.
As to `COC(=O)[C@H](C)NC(=O)c1ccc(Cn2cc(C#CC(=O)NCc3ccc(F)c(OC)c3)c(=O)[nH]c2=O)cc1`, the figures for the Activity at Stromelysin-2 [1] and at Collagenase 3 [3] were 15.5% and 2.5%, respectively. Also, the pIC50 at Collagenase 3 [2] is 6.83; on Stromelysin-2 [4], 6.12. The IC50 at Collagenase 3 [2] is 102 to 195 nM; on Stromelysin-2 [4], 490 to 1070 nM.
Take `COC(=O)CNS(=O)(=O)c1ccc(Cn2cc(C#CC(=O)NCc3ccc(F)c(OC)c3)c(=O)[nH]c2=O)cc1`: the figures for the Activity at Stromelysin-2 [1] and on Collagenase 3 [3] were 14.3% and 2.1%, respectively. Moreover, the pIC50 was 7.49 on Collagenase 3 [2] and 6.31 on Stromelysin-2 [4]. Further, the IC50 on Collagenase 3 [2] was 15.1 to 34.7 nM; at Stromelysin-2 [4] it was 245 to 437 nM.
With `COC(=O)CNC(=O)c1ccc(Cn2cc(C#CC(=O)NCc3ccc(F)c(OC)c3)c(=O)[nH]c2=O)cc1`, the Activity was found to be 52.8% at Stromelysin-2 [1] and 12.2% on Collagenase 3 [3].
The corresponding values for `COc1cc(CNC(=O)C#Cc2cn(Cc3ccc(C(=O)N4CCC[C@@H]4C(=O)O)cc3)c(=O)[nH]c2=O)ccc1F` are 68.9% and 1.9%.
Consider `COc1cc(CNC(=O)C#Cc2cn(Cc3ccc(C(=O)NC4CC4)cc3)c(=O)[nH]c2=O)ccc1F`, for which the Activity at Stromelysin-2 [1] turned out to be 30.8%; at Collagenase 3 [3], 5.9%.
In the case of `COc1cc(CNC(=O)C#Cc2cn(Cc3ccc(S(N)(=O)=O)cc3)c(=O)[nH]c2=O)ccc1F`, the Activity was 19.1% at Stromelysin-2 [1] and 3.9% on Collagenase 3 [3]. For the same compound, the pIC50 was 6.59 at Collagenase 3 [2] and 5.13 at Stromelysin-2 [4]. In addition, the IC50 was 204 to 324 nM on Collagenase 3 [2] and 4790 to 18200 nM at Stromelysin-2 [4].
Turning to `COC(=O)[C@H]1CCCN1C(=O)c1ccc(Cn2cc(C#CC(=O)NCc3ccc(F)c(OC)c3)c(=O)[nH]c2=O)cc1`, the figures for the Activity at Stromelysin-2 [1] and at Collagenase 3 [3] were 17.5% and 1.8%, respectively. Further, the pIC50 at Collagenase 3 [2] is 6.76; at Stromelysin-2 [4] it was 5.69. Further, the IC50 on Collagenase 3 [2] was 209 to 219 nM; on Stromelysin-2 [4] it was 1260 to 4900 nM.
As for `COc1cc(CNC(=O)C#Cc2cn(Cc3ccc(S(=O)(=O)N4CCOCC4)cc3)c(=O)[nH]c2=O)ccc1F`, the values for the Activity at Stromelysin-2 [1] and on Collagenase 3 [3] were 15.7% and 1.2%, respectively. Also, the pIC50 at Collagenase 3 [2] is 7.18; on Stromelysin-2 [4], 5.71. Also, the IC50 at Collagenase 3 [2] is 16.2 to 36.3 nM; on Stromelysin-2 [4], 759 to 1700 nM.
As for `COc1cc(CNC(=O)C#Cc2cn(Cc3ccc(C(=O)N[C@H](C)C(=O)O)cc3)c(=O)[nH]c2=O)ccc1F`, the Activity at Stromelysin-2 [1] was 26.6%; on Collagenase 3 [3], 0.4%.
The corresponding values for `COc1cc(CNC(=O)C#Cc2cn(Cc3ccc(S(=O)(=O)N(C)C)cc3)c(=O)[nH]c2=O)ccc1F` are 47.9% and 5.8%.
Take `COc1cc(CNC(=O)C#Cc2cn(Cc3ccc(S(=O)(=O)NC(C)C)cc3)c(=O)[nH]c2=O)ccc1F`: the Activity on Stromelysin-2 [1] is 10.2%; at Collagenase 3 [3], 2.2%. Also, the pIC50 is 7.60 on Collagenase 3 [2] and 6.83 at Stromelysin-2 [4]. Further, the values for the IC50 on Collagenase 3 [2] and at Stromelysin-2 [4] were 15.1 to 34.7 nM and 67.6 to 141 nM, respectively.
As to `O=C(O)CCCOc1cccc(CNC(=O)C#Cc2cn(Cc3ccc(C(=O)O)cc3)c(=O)[nH]c2=O)c1`, the pIC50 on Stromelysin-2 [4] was 5.08.
Take `CNC(=O)c1ccc(Cn2cc(C#CC(=O)NCc3ccc(F)c(OC)c3)c(=O)[nH]c2=O)cc1`: the Activity came out at 15.4% on Stromelysin-2 [1] and 7.5% at Collagenase 3 [3]. Also, the pIC50 on Collagenase 3 [2] was 7.07; on Stromelysin-2 [4] it was 6.20. The values for the IC50 at Collagenase 3 [2] and on Stromelysin-2 [4] were 67.6 to 112 nM and 479 to 832 nM, respectively.
On to `COc1cc(CNC(=O)C#Cc2cn(Cc3ccc(S(=O)(=O)NC(C)(C)C)cc3)c(=O)[nH]c2=O)ccc1F`, for which the Activity on Stromelysin-2 [1] is 6.9%; at Collagenase 3 [3], 1.7%. For the same compound, the pIC50 on Collagenase 3 [2] was 7.59; at Stromelysin-2 [4], 6.88. Further, the figures for the IC50 on Collagenase 3 [2] and on Stromelysin-2 [4] were 12 to 20.9 nM and 51.3 to 141 nM, respectively.
With `COc1cc(CNC(=O)C#Cc2cn(Cc3ccc(C(=O)NCC(=O)O)cc3)c(=O)[nH]c2=O)ccc1F`, the Activity came to 68.6% on Stromelysin-2 [1] and 5.1% on Collagenase 3 [3].
